In brackets after ≈: the same amount, converted by molar mass. Activity calls are given as the source filed them. No cut-off for these calls is given here. Square brackets hold non-standard residues; d marks the D form. Peptide text beside a SMILES is read from it.
Columns and labels:
Staphylococcus aureus [1] = test: Bactericidal activity against methicillin resistant Staphylococcus aureus BAA 2313 assessed as inhibition of bacterial growth at MIC concentration incubated for 48 hrs by broth microdilution assay; assay type: functional, organism-based
In short: (§1)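 Plates were incubated 48 h at 37 °C and examined for colonies. A fidaxomicin-treated culture at 1 µM served as the control.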

Pseudomonas aeruginosa [2] = test: Antibacterial activity against Pseudomonas aeruginosa BAA 1744 assessed as inhibition of bacterial growth incubated for 24 hrs by absorbance based microplate reader analysis; assay type: functional
In short: (§2)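 Broth microdilution. An overnight single-colony culture in recommended broth was diluted 1:10 000, and peptide serial dilutions in DMSO were added (4 µL into 196 µL). Plates incubated 24 h at 37 °C, aerobic or anaerobic as required, then OD600 read. Inhibition was calculated against pathogen-only and blank wells.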

Salmonella enterica [3] = test: Antibacterial activity against Salmonella enterica ATCC 13314 assessed as inhibition of bacterial growth incubated for 24 hrs by absorbance based microplate reader analysis; assay type: functional; in short: as §2
Enterococcus faecium [4] = test: Bactericidal activity against vancomycin resistant Enterococcus faecium BAA 2317 assessed as inhibition of bacterial growth at MIC concentration incubated for 48 hrs by broth microdilution assay; assay type: functional, organism-based; in short: as §1
Clostridioides difficile = test: Bactericidal activity against Clostridium difficile ATCC 43602 assessed as inhibition of bacterial growth at MIC concentration incubated for 48 hrs by broth microdilution assay; assay type: functional, organism-based
In short: (§3)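 From broth-microdilution wells showing no growth, 10 µL was spotted onto agar and incubated 48 h at 37 °C. Plates were inspected for colonies. Fidaxomicin at 1 µM served as control.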

Staphylococcus aureus [5] = test: Antibacterial activity against Staphylococcus aureus ATCC 25923 assessed as reduction in bacterial growth at MIC concentration measured after 24 hrs by time-kill kinetic analysis; assay type: functional, organism-based
In short: (§4)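 Samples (5 µL) taken at 0, 1, 2, 4, 6, 12, 18 and 24 h, tenfold diluted in 0.85% NaCl, and plated on TSA overnight at 37 °C for CFU counts. Two independent duplicates.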

Escherichia coli [6] = test: Antibacterial activity against Escherichia coli ATCC 33694 assessed as inhibition of bacterial growth incubated for 24 hrs by absorbance based microplate reader analysis; assay type: functional; conditions: read-out: MIC100; in short: as §2
Listeria monocytogenes [7] = test: Bactericidal activity against Listeria monocytogenes ATCC 15313 assessed as inhibition of bacterial growth at MIC concentration incubated for 48 hrs by broth microdilution assay; assay type: functional, organism-based; in short: as §3
Staphylococcus aureus [8] = test: Bactericidal activity against Staphylococcus aureus ATCC 25923 assessed as inhibition of bacterial growth at MIC concentration incubated for 48 hrs by broth microdilution assay; assay type: functional, organism-based; in short: as §3
Escherichia coli [9] = test: Bactericidal activity against Escherichia coli ATCC 33694 assessed as inhibition of bacterial growth at MIC concentration incubated for 48 hrs by broth microdilution assay; assay type: functional, organism-based; in short: as §3
Pseudomonas aeruginosa [10] = test: Bactericidal activity against Pseudomonas aeruginosa BAA 1744 assessed as inhibition of bacterial growth at MIC concentration incubated for 48 hrs by broth microdilution assay; assay type: functional, organism-based; in short: as §3
Salmonella enterica [11] = test: Bactericidal activity against Salmonella enterica ATCC 13314 assessed as inhibition of bacterial growth at MIC concentration incubated for 48 hrs by broth microdilution assay; assay type: functional, organism-based; in short: as §3
Listeria monocytogenes [12] = test: Antibacterial activity against Listeria monocytogenes ATCC 15313 assessed as inhibition of bacterial growth incubated for 24 hrs by absorbance based microplate reader analysis; assay type: functional; conditions: read-out: MIC100
In short: (§5)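 Broth microdilution. A single colony was grown 24 h in its recommended broth, then diluted 1:10 000 in the same medium. Peptide serial dilutions were added from DMSO stock at 4 µL per 196 µL inoculated medium. Plates were incubated aerobically or anaerobically as each pathogen requires, at 37 °C for 24 h, and OD600 was read. Duplicate wells; assay repeated five times independently.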

Caco-2 = test: Anti-inflammatory activity in human Caco-2 cells infected with Clostridium difficile ATCC 43602 assessed as reduction in IL-1beta level at MIC concentration by ELISA relative to control; assay type: functional; parameters: scale not given: the % may be the effect or the level left
In short: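 Caco-2 cells grown in DMEM + 10% FBS, 37 °C, 5% CO2, to 90% confluence, then seeded 30 000 cells/well and held 24 h. C. difficile was grown overnight anaerobically in meat broth, washed in PBS, and 1 µL of 0.5 OD600 culture added per 300 µL medium. […] Cytokine in supernatant measured by ELISA; three independent replicates.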

Staphylococcus aureus [13] = test: Antibacterial activity against Staphylococcus aureus ATCC 25923 assessed as reduction in surviving bacteria at MIC concentration measured after 12 hrs by time-kill kinetic analysis; assay type: functional; in short: as §4
Staphylococcus aureus [14] = test: Antibacterial activity against Staphylococcus aureus ATCC 25923 assessed as reduction in colony forming units at MIC concentration measured after 2 hrs by time-kill kinetic analysis; assay type: functional; in short: as §4
Staphylococcus aureus [15] = test: Induction of morphological changes in Staphylococcus aureus ATCC 25923 assessed as extracellular protrusions by measuring fragments of lysed cell wall at MIC concentration by transmission electron microscopic analysis; assay type: functional, organism-based
In short: (§6)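 Cells were pelleted at 4 °C, washed in 0.1 M PBS pH 7.2, and fixed overnight (4% formaldehyde, 1.25% glutaraldehyde, ruthenium red). Post-fixed in 1% OsO4, dehydrated through ethanol, embedded in epoxy resin and imaged by TEM.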

[16] = Retention time of compound by RP-HPLC analysis; assay type: physicochemical
In short: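 Analytical reversed-phase HPLC.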

Staphylococcus aureus [17] = test: Induction of morphological changes in Staphylococcus aureus ATCC 25923 assessed as leakage of intracellular content at MIC concentration by transmission electron microscopic analysis; assay type: functional, organism-based; in short: as §6
Enterococcus faecium [18] = test: Antibacterial activity against vancomycin resistant Enterococcus faecium BAA 2317 assessed as inhibition of bacterial growth incubated for 24 hrs by absorbance based microplate reader analysis; assay type: functional; conditions: read-out: MIC100
In short: as §5, with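 “read. MIC was the lowest concentration giving 100% growth inhibition.” for “read.”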

Staphylococcus aureus [19] = test: Antibacterial activity against Staphylococcus aureus ATCC 25923 assessed as reduction in surviving bacteria at MIC concentration measured within 6 hrs by time-kill kinetic analysis; assay type: functional; in short: as §4
Staphylococcus aureus [20] = test: Induction of morphological changes in Staphylococcus aureus ATCC 25923 assessed as cell damage at MIC concentration by transmission electron microscopic analysis; assay type: functional, organism-based; in short: as §6
Staphylococcus aureus [21] = test: Induction of morphological changes in Staphylococcus aureus ATCC 25923 assessed as appearance of detached fragments at MIC concentration by transmission electron microscopic analysis; assay type: functional, organism-based; in short: as §6

Question: What does the source list for `CC[C@H](C)[C@H](NC(=O)CNC(=O)CNC(=O)[C@H](CO)NC(=O)[C@@H](NC(=O)[C@H](CCCCN)NC(=O)[C@H](CO)NC(=O)[C@H](CC(C)C)NC(=O)[C@H](CCC(=O)O)NC(=O)[C@@H](NC(=O)[C@H](CCC(=O)O)NC(=O)[C@H](CC(N)=O)NC(=O)[C@H](CC(C)C)NC(=O)[C@H](CCCCN)NC(=O)[C@H](CC(N)=O)NC(=O)[C@@H](N)CCSC)C(C)C)[C@@H](C)CC)C(=O)NCC(=O)N1CCC[C@H]1C(=O)N[C@@H](CC(C)C)C(=O)N[C@H](C(=O)N[C@H](C(=O)N1CCC[C@H]1C(=O)N[C@H](C(=O)N[C@@H](C)C(=O)N[C@@H](C)C(=O)N[C@H](C(=O)N[C@@H](CC(C)C)C(=O)NCC(=O)N[C@@H](Cc1ccccc1)C(=O)N[C@@H](CC(C)C)C(=O)N[C@@H](C)C(=O)N[C@H](C(=O)N[C@@H](CC(=O)O)C(=O)N[C@@H](C)C(=O)N[C@@H](Cc1c[nH]c2ccccc12)C(=O)N[C@@H](CC(N)=O)C(=O)N[C@@H](Cc1cnc[nH]1)C(=O)N[C@@H](C)C(=O)N[C@@H](CC(=O)O)C(=O)N[C@@H](CCC(=O)O)C(=O)N[C@@H](CC(C)C)C(=O)N[C@H](C(=O)N[C@@H](C)C(=O)NCC(=O)N[C@H](C(=O)N[C@@H](CCCCN)C(=O)N[C@@H](CCC(N)=O)C(=O)NCC(=O)N[C@@H](Cc1c[nH]c2ccccc12)C(=O)N[C@@H](CCC(=O)O)C(=O)N[C@@H](CCCNC(=N)N)C(=O)N[C@@H](CO)C(=O)O)C(C)C)C(C)C)[C@H](C)O)[C@@H](C)CC)C(C)C)[C@@H](C)CC)C(C)C`?
Answer: Activity (Staphylococcus aureus [1]): Active; Activity (Pseudomonas aeruginosa [2]): inactive; Activity (Salmonella enterica [3]): inactive; Activity (Enterococcus faecium [4]): Active; Activity (Clostridioides difficile): Active; Activity (Staphylococcus aureus [5]): Active; MIC (Escherichia coli [6]): 7.5 µM (≈ 41.4 µg/mL); Activity (Listeria monocytogenes [7]): Active; Activity (Staphylococcus aureus [8]): Active; Activity (Escherichia coli [9]): Active; Activity (Pseudomonas aeruginosa [10]): Active; Activity (Salmonella enterica [11]): Active; MIC (Listeria monocytogenes [12]): 1.2 µM (≈ 6.62 µg/mL); Activity (Caco-2): 91%; Activity (Staphylococcus aureus [13]): 5 log10CFU/ml; Activity (Staphylococcus aureus [14]): 2 log10CFU/ml

Question: For `CC[C@H](C)[C@@H]1NC(=O)CNC(=O)CNC(=O)[C@H](CO)NC(=O)[C@H]([C@@H](C)CC)NC(=O)[C@H](CCCCN)NC(=O)[C@H](CO)NC(=O)[C@H](CC(C)C)NC(=O)[C@@H](C(C)C)NC(=O)[C@@H]2CCCN2C(=O)[C@H]([C@@H](C)CC)NC(=O)[C@H](C(C)C)NC(=O)[C@H](CC(C)C)NC(=O)[C@@H]2CCCN2C(=O)CNC1=O` (cyclo(LSKISGGIGPLVIP[dV])), which Activity (Staphylococcus aureus [1]) is on record?
Answer: The Activity was “Active”.

Question: And the Activity (Salmonella enterica [3])?
Answer: Its Activity is “inactive”.

Question: What about the Activity (Enterococcus faecium [4]) of the same compound?
Answer: The Activity was “Active”.

Question: And the Activity (Clostridioides difficile)?
Answer: The Activity was “Active”.

Question: What about the Activity (Staphylococcus aureus [5]) of the same compound?
Answer: The Activity was “Active”.

Question: What about the Activity (Staphylococcus aureus [15]) of the same compound?
Answer: The Activity was “Active”.

Question: What about the Retention_time [16] of the same compound?
Answer: The Retention_time was 17.76 min.

Question: What about the Activity (Staphylococcus aureus [17]) of the same compound?
Answer: The Activity was “Active”.

Question: And the MIC (Enterococcus faecium [18])?
Answer: The MIC was 1.5 µM (≈ 2.15 µg/mL).

Question: What about the Activity (Listeria monocytogenes [7]) of the same compound?
Answer: Its Activity is “Active”.

Question: What about the Activity (Staphylococcus aureus [19]) of the same compound?
Answer: The Activity was 5 log10CFU/ml.

Question: And the Activity (Staphylococcus aureus [8])?
Answer: The Activity was “Active”.

Question: And the Activity (Escherichia coli [9])?
Answer: Its Activity is “Active”.

Question: And the Activity (Pseudomonas aeruginosa [10])?
Answer: The Activity was “Active”.

Question: What about the Activity (Salmonella enterica [11]) of the same compound?
Answer: The Activity was “Active”.

Question: What about the Activity (Staphylococcus aureus [20]) of the same compound?
Answer: The Activity was “Active”.

Question: What about the Activity (Staphylococcus aureus [21]) of the same compound?
Answer: Its Activity is “Active”.

Question: What about the Activity (Staphylococcus aureus [14]) of the same compound?
Answer: Its Activity is 3 log10CFU/ml.

Reference: ChEMBL document CHEMBL6177914, “Human microbiome derived synthetic antimicrobial peptides with activity against Gram-negative, Gram-positive, and antibiotic resistant bacteria” (RSC Med Chem, 2025)
